These results are taken from article PMC4136418 (Drug development and industrial pharmacy, 2013).

In brackets after ≈: the same amount, converted by molar mass.

Data set [1] in a line: Solubility in buffers, Vaginal Fluid Simulant and organic solvents. It counts as physicochemical.
A short description of a further data set: Dynamic vapor sorption. The data set is classed as physicochemical. The conditions noted are these: 25°C/80% RH. In a few lines:
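Test compound powder (about 7 mg) is dried at 0% RH for at least 2 h at 40 °C. Sorption then runs isothermally at 25 °C, with RH stepped from 0 to 90% and back to 0%.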

The nature of the next data set: Stability study. It counts as physicochemical. The conditions noted are these: all test conditions: pH 3.0–9.0, 25, 40 or 65 °C, light, 0.02% hydrogen peroxide; up to 21 days.
Data set [2] can be described thus: In vitro cytotoxicity, MTT assay, CaSki cells. It counts as cell-based. The conditions noted are these: human. In a few lines:
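Cells are grown at 37 °C in 5% CO2 with 10% FBS and penicillin-streptomycin: A 431 in DMEM, CaSki in RPMI 1640. They are seeded at 1 × 10^4/well, grown 24 h, then exposed to 1 ng/ml–50 μg/ml compound for 24, 48 or 72 h. Fresh medium plus MTT (5 mg/ml solution) follows for 4 h. Formazan is dissolved in DMSO and read at 595 nm; n = 8.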
On the technique in general: Formazan colour is commonly taken as a measure of viable cells.

Data set [3] is described as follows: Transport across Caco-2 cell monolayers. It counts as in vitro ADME, human. The conditions noted are these: human; for Papp A→B at 2 h, 25 μg/ml: Caco-2, Papp (a–b). In a few lines:
(§1)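 Caco-2 cells (passages 27–32) are grown on 4.2 cm2 polycarbonate inserts and used on days 21–24 if TEER exceeds 600 Ωcm2. HBSS is buffered with […] (pH 5.5, 6.5) or HEPES (pH 7.4); monolayers are preincubated 20 min. The pH study uses 25 μg/ml apical, basolateral pH 7.4. Bidirectional runs use 2.5–250 μg/ml at pH 7.4. Incubation is 2 h at 37 °C with sampling to 120 min; HPLC gives Papp = (dQ/dt)/(A×C0); n = 3.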
(Caco-2 cells form a polarised layer with tight junctions and transporters.)

For another data set, the system named is Caco-2 cell monolayers. Briefly: Transport across Caco-2 cell monolayers. It counts as in vitro ADME, human. An outline of the steps:
as §1

The nature of data set [4]: Human ectocervical tissue permeability study. It counts as in vitro ADME.
The test system of data set [5] is HIV-1. It counts as cell-based. The conditions noted are these: for Anti-HIV activity: drug present at constant levels throughout the HIV infection process, 48 h.
The test system of data set [6] is HIV-1. It counts as cell-based. The conditions noted are these: 16 h pretreatment, drug removed before HIV exposure.
For another data set, the system named is HIV. The conditions noted are these: cited from earlier work.

As for `C#C[C@]1(CO)O[C@@H](n2cnc3c(N)nc(F)nc32)C[C@@H]1O` [EFdA, 4′-Ethynyl-2-fluoro-2′-deoxyadenosine], the solubility (in general, the dissolved amount per volume that the medium holds) at 120 h was 799 ± 8.7 µg/mL (≈ 2.73 mM) in data set [1] (PBS, pH 6); 1510 ± 68.4 µg/mL (≈ 5.14 mM) in data set [1] (acid phthalate buffer, pH 3); 1360 ± 48.3 µg/mL (≈ 4.63 mM) in data set [1] (acid phthalate buffer, pH 4); 1620 ± 55.9 µg/mL (≈ 5.53 mM) in data set [1] (acid phthalate buffer, pH 4, aqueous buffer, thermodynamic from solid). The amount in solution in data set [1] (Vaginal Fluid Simulant, pH 4.2) (solubility) came to 887 µg/mL (≈ 3.03 mM). Also, the Change in solubility entry in data set [1] (from pH 6–9) is reported as “no obvious change in solubility”. For the same compound, the “Change in solubility with increase in ionic strength” value in data set [1] (pH 7.0 and 9.0) is reported as “statistically significant decrease”. Besides, in “Dynamic vapor sorption”, the Moisture absorbed result is listed as “approximately 10 % w/w”. Moreover, the Drug remaining in “Stability study” is more than 95%. Also, in [2], the midpoint of cytotoxicity, the CC50 at 48 h, lay at 47.8 ± 12.4 µg/mL (≈ 0.163 mM). For the same compound, the CC50 (commonly the concentration giving 50% cytotoxicity) at 72 h in [2] stood at 41.1 ± 8.78 µg/mL (≈ 0.14 mM). Further, the Papp – broadly, the rate of passage across a membrane or cell layer, normalised by area and donor concentration – at 2 h in data set [3] (Caco-2) is less than 1 ×10⁻⁶ cm/s. Moreover, the efflux ratio (commonly a quotient of directional permeabilities that is used to spot active efflux) at 2 h, 25 μg/ml in data set [3] (Caco-2) is 8.01. Besides, the efflux ratio at 2 h, 250 μg/ml in data set [3] (Caco-2) was 2.74. Moreover, the Papp A→B (as a rule, the apparent permeability from the apical to the basolateral side of a cell layer) at 2 h, 25 μg/ml in data set [3] (apical pH 5.5, basolateral pH 7.4) came out at 0.367 ×10⁻⁶ cm/s; in data set [3] (apical pH 6.5, basolateral pH 7.4) it was 0.436 ×10⁻⁶ cm/s. The same compound registered a Papp A→B at 2 h, 250 μg/ml in data set [3] (Caco-2, pH 7.4, Papp (a–b), 250 μg/ml, pH 7.4 both sides) of 0.595 ×10⁻⁶ cm/s. The “Absorptive transport (a–b), drug in receptor compartment” value in the data set with Caco-2 cell monolayers (2.5 μg/ml, pH 7.4, HPLC LOD 0.05 μg/ml) is recorded as “no EFdA was detected”. In the data set on Caco-2 cell monolayers (high concentration group (250 μg/ml)), the “Papp (b-a), fold lower than low and medium concentration treatments” value is on record as “about 2 fold”. For the same compound, the Papp at 6 h, 500 μg/ml in [4] (female, human, pH 7.4) was 0.834 ×10⁻⁶ cm/s. For the same compound, in data set [4] (human ectocervical tissues pre- and post-treatment), the “Tissue morphology after exposure” value is on record as “lack of any significant morphological changes”. In addition, the “Selectivity index (CC50/EC50)” value in the data set on HIV-1 [5] (cell-based studies) is “greater than 1 × 10^3”. Besides, the Anti-HIV activity entry in the data set on HIV-1 [5] is “highly potent inhibitors”. Also, the “Potency relative to UC781” value in the data set on HIV-1 [5] (drug present throughout infection) is given as “about two-fold more potent than UC781”. In addition, the “Protective or memory effect” value with HIV-1 [6] is listed as “retained anti-HIV protection similar to that seen when EFdA was present throughout the infection”. Moreover, the EC50 (usually the concentration at which the effect is half-maximal) with HIV is approximately 0.07 nM.
Consider `CC(C)=CCOc1cc(NC(=S)c2ccoc2C)ccc1Cl` [UC781, reference compound], for which the Anti-HIV activity result in the data set on HIV-1 [5] was “highly potent inhibitors”. Also, in the data set on HIV-1 [6], the “Protective or memory effect” value is recorded as “substantial diminution of anti-HIV protection”.
